The values below come from PubChem BioAssay.

Activity calls are given as the source filed them.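 Rule for the calls, unless noted: active = fluorescence slope higher than the sample average by over 3 SD (cut at about -0.22 in these data, passing the limit was not always enough); inactive = the rest.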

A short description of assay [1]: inhibitors of TNFa-induced NFkB p65 translocation, primary screen, imaging, HUVEC, MLSMR starter and 10KST1 sets (AID 438;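 active = inhibition above 20% together with a positive visual image hit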;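 note: compound added about 3h40 before a 20 min TNFalpha stimulation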;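 for inhibition: signal is the nuclear over cytoplasmic p65 intensity ratio per well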). The following applies: HUVEC TNFa-induced p65 nuclear translocation; cell count: measured here: nuclei count (cytotoxicity indicator), at 2.08 µM; inhibition: at 2 µM, stronger effect = higher value, 0% TNFa-plus-vehicle, 100% no-TNFa wells.
The nature of assay [2]: inhibitors of mutant huntingtin aggregation, primary screen, imaging, exon1htt(103Q)mCFP cells, high-content imaging (AID 483;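 active = visual image review flags a hit and inhibition of aggregation exceeds 20%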;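 note: compound exposure lasted 3 days before fixation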;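 for nuclei count: percent of the per-plate median nuclei count of sample wells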). The following applies: exon1htt(103Q)mCFP cell line, aggregate imaging, at 2 µM; inhibition of aggregation: stronger effect = higher value; nuclei count: measured here: cell count, toxicity.
Assay [3] in a line: inhibitors of E-selectin induction by TNFa, primary screen, imaging, HUVEC, immunofluorescence, MLSMR starter and 10KST1 sets (AID 487;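 active = visually confirmed hit in the image check and inhibition above 20%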;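 for inhibition: signal is fraction of cell area covered by stained E-selectin grains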;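 for nuclei count: 100% = median nuclei count of all wells on the same plate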). The settings on record: HUVEC TNFalpha-induced E-selectin immunofluorescence imaging, at 2 µM; inhibition: stronger effect = higher value; nuclei count: measured here: cell number, toxicity.
Assay [4] concerns the target Voltage-gated potassium channel subunit beta-2 (Rattus norvegicus) (UniProt P62483). The assay is described as follows: KvBeta enzyme negative modulators, primary screen, biochemical, NADPH fluorescence (AID 622).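 Note: slope of raw intensity against log time taken from 70 to 1610 s.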 The following applies: recombinant KvBeta, 4-cyanobenzaldehyde reduction, at 10 µM, stronger effect = higher value.
For assay [5] the target is unchanged. Nature of the assay: KvBeta positive modulators, primary screen, biochemical, NADPH fluorescence (AID 623;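 active = NADPH fluorescence slope more negative than the mean of all samples by about 3 SD, 99.7% confidence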;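 note: fluorescence intensity change per second fitted from 20 to 320 s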). The settings on record: Recombinant KvBeta, NADPH fluorescence decrease slope, 10 min; at 10 µM; stronger effect = lower value.
The target of assay [6] is Muscarinic acetylcholine receptor M4 (Homo sapiens) (UniProt P08173). Nature of the assay: compounds altering M4/GIRK thallium flux, either direction, primary screen, M4 allosteric agonist project, cell-based, HEK293 M4/GIRK, BTC-AM (AID 625;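 active = fluorescence slope after compound addition differing from the mean of all tested samples at 99.7% confidence, mostly higher but some lower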;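 note: thallium influx through GIRK channels coupled to M4 in HEK293 cells with BTC-AM dye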). The settings on record: at 10 µM, actives lie on both sides. A digest of the protocol:
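Material – HEK293 cells with M4 receptor and GIRK channels · Buffer or medium – pH 7.3 thallium assay buffer · Doses – one dose, 10 µM final · Timing – cells overnight at 37 °C, BTC-AM loading 1 h, reads 2 min total · Measured by – kinetic fluorescence with BTC-AM dye · Controls – carbachol and DMSO controls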

Assay [7] can be described thus: inhibitors of Sendai virus-induced IRF3 signaling, primary screen, TLR/RLR signaling modifier project, cell-based, Sendai virus stimulus, luciferase, 10K MLSCN set (AID 602276;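 active = inhibition at or above 50% at 10 µM; inactive = inhibition below 50%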;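 note: firefly luciferase from ISG56 promoter only with Renilla not read in this screen; 0% = Sendai virus plus DMSO and 100% = medium plus DMSO without virus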). The settings on record: HEK293 RL24 IRF3 luciferase reporter, at 10 µM, stronger effect = higher value. (In general: In a reporter assay the amount or activity of a reporter protein is the signal.)
The nature of assay [8]: inhibitors of poly I:C-induced TLR3 signaling, primary screen, cell-based, poly I:C stimulus, luciferase, 10K MLSCN set (AID 602277;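 active = inhibition of the reporter signal at or above 50%; inactive = inhibition below 50%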). The following applies: HEK293-TLR3 RL24 IRF3 luciferase reporter, at 10 µM, stronger effect = higher value.

Sequence of Muscarinic acetylcholine receptor M4 (Homo sapiens) (P08173 whole entry, looked up): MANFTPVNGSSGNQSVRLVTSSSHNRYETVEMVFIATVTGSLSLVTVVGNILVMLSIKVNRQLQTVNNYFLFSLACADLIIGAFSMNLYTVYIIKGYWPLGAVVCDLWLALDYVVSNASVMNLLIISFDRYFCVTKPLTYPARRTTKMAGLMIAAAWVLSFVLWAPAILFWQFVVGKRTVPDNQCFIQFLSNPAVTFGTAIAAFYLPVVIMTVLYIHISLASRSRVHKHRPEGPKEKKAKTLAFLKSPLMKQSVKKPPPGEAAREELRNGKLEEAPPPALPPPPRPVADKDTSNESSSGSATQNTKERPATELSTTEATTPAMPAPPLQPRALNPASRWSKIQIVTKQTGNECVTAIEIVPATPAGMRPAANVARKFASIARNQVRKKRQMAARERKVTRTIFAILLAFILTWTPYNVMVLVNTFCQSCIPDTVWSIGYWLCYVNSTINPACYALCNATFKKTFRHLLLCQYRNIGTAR
Sequence of Voltage-gated potassium channel subunit beta-2 (Rattus norvegicus) (P62483 whole entry, looked up): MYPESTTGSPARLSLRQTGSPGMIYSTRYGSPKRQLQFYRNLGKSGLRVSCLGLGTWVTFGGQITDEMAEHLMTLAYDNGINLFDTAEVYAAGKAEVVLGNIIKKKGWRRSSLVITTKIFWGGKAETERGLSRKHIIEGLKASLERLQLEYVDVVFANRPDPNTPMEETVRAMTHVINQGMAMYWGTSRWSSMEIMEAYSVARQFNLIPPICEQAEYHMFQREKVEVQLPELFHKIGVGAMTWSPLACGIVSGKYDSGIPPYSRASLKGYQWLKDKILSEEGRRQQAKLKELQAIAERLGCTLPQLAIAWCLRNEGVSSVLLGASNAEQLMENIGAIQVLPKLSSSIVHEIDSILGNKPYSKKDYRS

As a reminder, the inhibition is the relative decrease from the control value, in per cent. Take `Cc1ccc(C(=O)CSc2nnc(CNc3ccc(C)cc3C)o2)cc1`: the cell count in assay [1] is 553. Besides, the inhibition in assay [1] is -7.3% (inactive); in assay [3] it was -124% (inactive); in assay [7] it was 6.54% (inactive); in assay [8] it was -0.256% (inactive). In addition, in assay [2], the inhibition of aggregation was 19.7% (inactive). Moreover, the nuclei count in assay [2] came out at 97.5%; in assay [3], 193%. Besides, the fluorescence slope was -0.477 (inactive) in assay [4] and 0.00488 (inactive) in assay [6]. In assay [5], the NADPH fluorescence slope is -8.9e-06 (inactive).
For `O=C(O)CCn1c(SCc2ccccc2)nc2ccccc21`, the cell count in assay [1] came to 423. In addition, the inhibition is -4.4% (inactive) in assay [1], -33.6% (inactive) in assay [3], -9.99% (inactive) in assay [7] and -40.3% (inactive) in assay [8]. For the same molecule, the inhibition of aggregation in assay [2] is 25% (inactive). The nuclei count was 73.9% in assay [2] and 93.6% in assay [3]. Moreover, the fluorescence slope was -0.505 (inactive) in assay [4] and 0.00554 (inactive) in assay [6]. The NADPH fluorescence slope in assay [5] was -2.4e-05 (inactive).
Take `Cc1ccc(CC23CN4CCN(CC(C4)C2O)C3)c(C)c1` (centres undefined): the cell count in assay [1] was found to be 435. Besides, the inhibition was 0% (inactive) in assay [1], -40.9% (inactive) in assay [3], 18.9% (inactive) in assay [7] and 14.1% (inactive) in assay [8]. Besides, the inhibition of aggregation in assay [2] is 2% (inactive). Besides, the nuclei count came to 107% in assay [2] and 116% in assay [3]. The fluorescence slope was -0.494 (inactive) in assay [4] and 0.0044 (inactive) in assay [6]. In assay [5], the NADPH fluorescence slope is -2.9e-05 (inactive).
In the case of `Oc1ccc(N2CCN(C(c3cccnc3)c3nnnn3Cc3ccccc3)CC2)cc1` (centres undefined), in assay [1], the cell count came to 612. The inhibition in assay [1] was 1.4% (inactive); in assay [3], -71.6% (inactive); in assay [7], 9.52% (inactive); in assay [8], -11.5% (inactive). Moreover, in assay [2], the inhibition of aggregation is -2.4% (inactive). Also, the nuclei count is 118% in assay [2] and 113% in assay [3]. Also, the values for the fluorescence slope in assay [4] and in assay [6] were -0.468 (inactive) and 0.0054 (inactive), respectively. Further, the NADPH fluorescence slope in assay [5] is -0.000313 (inactive).
As for `Cc1c(/C(O)=C2/C(=O)C(=O)N(CCN3CCOCC3)C2c2cccs2)cnn1-c1ccccc1` (centres undefined), the cell count in assay [1] is 566. Also, the inhibition is 13.4% (inactive) in assay [1], 21.8% (inactive) in assay [3], 2.43% (inactive) in assay [7] and 21.8% (inactive) in assay [8]. Further, the inhibition of aggregation in assay [2] was -5% (inactive). Moreover, the nuclei count came out at 103% in assay [2] and 97.7% in assay [3]. In addition, the fluorescence slope is -0.502 (inactive) in assay [4] and 0.00361 (inactive) in assay [6]. Further, the NADPH fluorescence slope in assay [5] is -0.000209 (inactive).
As to `Cc1cc(NC(=O)NC(=O)c2cccc(OC(F)(F)C(F)F)c2)n[nH]1`, the cell count in assay [1] turned out to be 520. Also, the inhibition was -14% (inactive) in assay [1], -45% (inactive) in assay [3], -14.7% (inactive) in assay [7] and -48.5% (inactive) in assay [8]. Also, the inhibition of aggregation in assay [2] is -5.5% (inactive). The nuclei count in assay [2] was 76.8%; in assay [3], 102%. Besides, the fluorescence slope was -0.539 (inactive) in assay [4] and 0.00729 (inactive) in assay [6]. Further, the NADPH fluorescence slope in assay [5] is 0.000153 (inactive).
`CC(=O)SCC(=O)N=c1sc2cc(F)ccc2n1C`: the cell count in assay [1] is 491. Further, the inhibition in assay [1] is 1.1% (inactive); in assay [3] it was 3.4% (inactive); in assay [7], 3.65% (inactive); in assay [8] it was 2.45% (inactive). The inhibition of aggregation in assay [2] is -2.8% (inactive). The nuclei count was found to be 91.7% in assay [2] and 104% in assay [3]. Also, the fluorescence slope in assay [4] is -0.493 (inactive); in assay [6] it was 0.00565 (inactive). In addition, in assay [5], the NADPH fluorescence slope is 4.8e-06 (inactive).
Regarding `Cc1nc(C)c(C(=O)C2=C(O)C(=O)N(CCN3CCOCC3)C2c2cccnc2)s1` (centres undefined), the cell count in assay [1] was found to be 256. The inhibition in assay [1] was -0.4% (inactive); in assay [3], -7.1% (inactive); in assay [7], 17.2% (inactive); in assay [8] it was 22.7% (inactive). Besides, the inhibition of aggregation in assay [2] is 22.5% (inactive). In addition, the nuclei count in assay [2] was 92.8%; in assay [3], 96.9%. The fluorescence slope in assay [4] is -0.557 (inactive); in assay [6], 0.0026 (inactive). Moreover, the NADPH fluorescence slope in assay [5] was -0.000101 (inactive).
As to `CCCCC(=NCCO)C1=C(O)C(C(=O)OC)C(C)(C)CC1=O` (centres undefined), the cell count in assay [1] was 473. Moreover, the inhibition in assay [1] was 1.8% (inactive); in assay [3], -64.1% (inactive); in assay [7] it was 16.3% (inactive); in assay [8], 18.4% (inactive). Moreover, the inhibition of aggregation in assay [2] was 0.5% (inactive). Also, the nuclei count in assay [2] was found to be 102%; in assay [3], 167%. Also, the fluorescence slope in assay [4] was -0.407 (inactive); in assay [6] it was 0.00804 (inactive). Also, the NADPH fluorescence slope in assay [5] was 5e-05 (inactive).
As to `CCN(CCCNC(=O)c1cn(CC)c2ccc(S(=O)(=O)N(C)C)cc2c1=O)c1cccc(C)c1`, the cell count in assay [1] stood at 587. Besides, the inhibition in assay [1] is -12.9% (inactive); in assay [3], -62.7% (inactive); in assay [7], 5.55% (inactive); in assay [8], 3.96% (inactive). For the same molecule, in assay [2], the inhibition of aggregation was 23.2% (inactive). The nuclei count in assay [2] came to 106%; in assay [3], 116%. The fluorescence slope in assay [4] is -0.475 (inactive); in assay [6], 0.00589 (inactive). Besides, the NADPH fluorescence slope in assay [5] was 8.6e-05 (inactive).
With `COCCCNC(=O)CCc1nc(-c2ccccc2Cl)no1`, the cell count in assay [1] is 476. In addition, the inhibition in assay [1] is 8.6% (inactive); in assay [3], -130% (inactive); in assay [7], 17.7% (inactive); in assay [8], 23.4% (inactive). Further, in assay [2], the inhibition of aggregation was -10.1% (inactive). Also, the results for the nuclei count in assay [2] and in assay [3] were 95.7% and 132%, respectively. Further, the figures for the fluorescence slope in assay [4] and in assay [6] were -0.556 (inactive) and 0.00327 (inactive), respectively. In addition, in assay [5], the NADPH fluorescence slope is -9.5e-06 (inactive).
For the molecule `COc1ccc(OC)c(NC(=O)Cc2coc3ccc(C)cc23)c1`, the cell count in assay [1] was 451. Moreover, the inhibition in assay [1] is 3.5% (inactive); in assay [3], 46.7% (inactive); in assay [7] it was 13.3% (inactive); in assay [8] it was 16.6% (inactive). Besides, in assay [2], the inhibition of aggregation was 3.9% (inactive). The nuclei count in assay [2] came to 97.1%; in assay [3], 90.5%. For the same molecule, the fluorescence slope is -0.468 (inactive) in assay [4] and 0.0049 (inactive) in assay [6]. In assay [5], the NADPH fluorescence slope is -3.1e-05 (inactive).
Consider `N#CC1=C(N)Oc2n[nH]c(-c3cccs3)c2C1c1cccs1` (centres undefined), for which the cell count in assay [1] is 562. Further, the inhibition is -15.3% (inactive) in assay [1], -80.1% (inactive) in assay [3], 13.4% (inactive) in assay [7] and 17.8% (inactive) in assay [8]. Further, the inhibition of aggregation in assay [2] is 4.7% (inactive). Also, the values for the nuclei count in assay [2] and in assay [3] were 99.1% and 113%, respectively. Also, the fluorescence slope in assay [4] was -0.396 (inactive); in assay [6] it was 0.00605 (inactive). Also, in assay [5], the NADPH fluorescence slope is -1.8e-05 (inactive).
`Cc1c(C(=O)O)oc2ccc(S(=O)(=O)NCCC3=CCCCC3)cc12`: the cell count in assay [1] worked out at 652. For the same molecule, the inhibition is 9.2% (inactive) in assay [1], -36.3% (inactive) in assay [3], 3.33% (inactive) in assay [7] and 15.9% (inactive) in assay [8]. For the same molecule, in assay [2], the inhibition of aggregation was 5% (inactive). Also, the nuclei count worked out at 88% in assay [2] and 114% in assay [3]. The fluorescence slope in assay [4] was -0.454 (inactive); in assay [6] it was 0.0068 (inactive). Moreover, in assay [5], the NADPH fluorescence slope is 4.4e-05 (inactive).
